Hits are enriched below; roughly 3.7% of the tested compounds scored in any of these assays.
CHOP UPR activ: activators of apoptotic CHOP UPR arm, primary screen, cell-based, CHO-CHOP luciferase reporter, luminescence, uHTS; UPR activation; percent of tunicamycin response over DMSO baseline; activation, % at 10 µM; 330,000 tested, 0.34% active;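 active = at 10 µM dose, activation of 40% or more, normalized to positive control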;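 note: 100% = tunicamycin at 10 µg/mL and 0% = DMSO alone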
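Material: CHO-CHOP cells, stable luciferase reporter of PERK-eIF2a-CHOP signalling; quantity: 500 reporter cells seeded per well; buffer or medium: F12 medium containing 10% fetal bovine serum; compound: one dose, 10 µM in 0.5% DMSO; incubation: 6 h compound treatment, 37 °C; measured by: Steady-Glo luciferase luminescence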
UPR XBP1 act: activators of adaptive XBP1 UPR arm, primary screen, cell-based, CHO-XBP1 luciferase reporter, luminescence, uHTS; IRE1-XBP1 UPR activation; percent of tunicamycin response, DMSO as zero; activation, % at 20 µM; 330,000 tested, 0.33% active; AID 463104, 2010;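 active = versus positive control, 20 µM dose yields 30% or more activation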;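 note: 100% = tunicamycin at 10 µg/mL and 0% = DMSO only wells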
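Test system: CHO-XBP1 luciferase reporter cells | Buffer or medium: Serum-containing F12 medium, 10% FBS | Schedule: 6 h compound exposure at 37 °C, 5% CO2 | Detection: Steady-Glo luciferase glow luminescence, 10 min after reagent addition | Read-out basis: Activation, % of tunicamycin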
Dynein transport: inhibitors of GR-EGFP nuclear translocation, primary screen, dynein cargo transport inhibitor project, imaging, high-content, 3617.4 mouse cells | AID 1381, 2008 | 220,000 tested, 0.47% active | test concentration mostly 20 µM; stimulated with dexamethasone, 1 µM; stronger effect = lower value | z-score, hits read low;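 active = plate z-score of nuclear minus cytoplasmic receptor signal below a set negative limit, without overly bright fluorescence or cell loss, cut at about -3.5 in these data, passing the limit was not always enough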;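 note: z-score of nuclear minus cytoplasmic ring GR-EGFP intensity difference per well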
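Buffer or medium: tet-free, stripped-serum medium; reagent: dexamethasone at 1.0 µM final, 30 min; incubation: 48 h induction, 1 h compound, 30 min dex at 37 °C; measured by: formaldehyde fixation, Hoechst nuclear stain, 10x automated fluorescence imaging; read-out: nuclear-to-cytoplasmic GR-EGFP distribution per well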
MDM2 E3 inh: MDM2-luciferase reporter signal enhancers, primary screen, MDM2 E3 ligase inhibitor project, cell-based, luminescence, 1536-well; signal enhancement, % at 5 µM; 210,000 tested, 0.11% active; AID 1230, 2008; cell-based MDM2 ubiquitination luciferase reporter, 2 h; 0 = plate control, 100 = twice control, blank-subtracted; E3 ubiquitin-protein ligase Mdm2 (Homo sapiens), Q00987;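 active = signal enhancement of 30% or more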;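 note: luminescence tracks abundance of the self-degrading MDM2-luciferase fusion protein; higher signal means inhibition of MDM2 E3 ligase activity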
Target sequence (Q00987 whole entry, looked up, the tested form may be a part): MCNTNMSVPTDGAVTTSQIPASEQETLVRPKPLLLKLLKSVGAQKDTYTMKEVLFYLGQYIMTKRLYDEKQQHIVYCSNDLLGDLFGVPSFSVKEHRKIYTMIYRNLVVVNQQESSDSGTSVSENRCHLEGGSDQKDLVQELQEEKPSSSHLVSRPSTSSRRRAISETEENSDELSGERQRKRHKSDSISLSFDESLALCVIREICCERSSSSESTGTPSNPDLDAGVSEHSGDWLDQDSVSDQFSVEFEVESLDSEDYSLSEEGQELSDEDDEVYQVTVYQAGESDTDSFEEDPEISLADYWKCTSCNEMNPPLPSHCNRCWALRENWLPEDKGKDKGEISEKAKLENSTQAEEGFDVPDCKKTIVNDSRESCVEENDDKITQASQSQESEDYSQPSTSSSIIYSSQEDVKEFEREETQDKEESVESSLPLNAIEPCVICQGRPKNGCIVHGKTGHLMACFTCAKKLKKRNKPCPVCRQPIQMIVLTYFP
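Buffer or medium: Cells held in DMEM | Assay system: Stable mammalian line carrying autodegrading MDM2–luciferase fusion reporter | Quantity: 2000 cells/well | Times: 4 h settle plus 2 h compound, 37 °C | Doses: One concentration, 5 µM, with 0.2% DMSO | Technique: Luminescence with SteadyLite reagent, 15 min at room temperature | Benchmarks: Plate controls and plate blanks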
Beta2AR agonist: beta2AR agonists driving receptor internalization, primary screen, cell-based, FAP fluorogen, flow cytometry; Beta-2 adrenergic receptor (Homo sapiens), P07550; Am2.2-beta2AR cells; response, % (concentration not given with the values); 340,000 tested, 0.43% active; AID 504454, 2011;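 active = response above a set limit, near 3 SD of response in nonfluorescent compounds, cut at about 42% in these data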
Mdm2 MdmX PPI: inhibitors of human Mdm2-MdmX association, primary screen, cell-based, luminescence, split luciferase, SaOS-2, uHTS | Protein Mdm4 (Homo sapiens) + E3 ubiquitin-protein ligase Mdm2 (Homo sapiens), … | SaOS-2 split-luciferase Mdm2/MdmX complementation | inhibition, % at 8 µM | 330,000 tested, 3% active;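 active = inhibition of at least 50% at 8 µM in the primary screen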
Mdm2 MdmX conf: Mdm2-MdmX complex disruptors, retested hits, confirmation, luminescence, single concentration; shares compounds with Mdm2 MdmX PPI; Mdm2-MdmX binding, luminescent assay; inhibition, % at 8 µM; 10,000 tested, 55% active; AID 489028, 2010; in the data active = inhibition above about 40%
FLuc counter: full-length luciferase signal inhibition, confirmation, counter-screen for Mdm2/MdmX interaction inhibitor project, cell-based, single concentration, SaOS-2 | SaOS-2 full-length luciferase counterscreen, luminescence | shares compounds with Mdm2 MdmX PPI | AID 504607, 2011 | inhibition, % at 8 µM | 6,200 tested, 77% active;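 active = mean inhibition at 8 µM reaching about 37%, which flags the compound as non-specific, limit read from the data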;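 note: p53-null SaOS-2 cells with luciferase driven by a doxycycline-inducible promoter; compound on cells about two nights before reading with doxycycline added after day one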
* marks the source's active call; other numbers are inactive results; i = inactive; · = no result given.

SMILES	CHOP UPR activ	UPR XBP1 act	Dynein transport	MDM2 E3 inh	Beta2AR agonist	Mdm2 MdmX PPI	Mdm2 MdmX conf	FLuc counter
Cc1ccccc1Nc1c(-c2ccccn2)nc2ccccn12	2	12	0.49	-9	-6	65*	46*	52*
COc1ccc(-c2nc(CN3CCN(c4cc(C)nc(C)c4)CC3)c(C)o2)c2ccccc12	2	7	-2.9	15	34	97*	48*	34
Cc1ccc(NC(=O)COc2ncnc3cc([N+](=O)[O-])ccc23)cc1S(=O)(=O)N1CCOCC1	0	-2	-1	-2	-8	5	·	·
O=S(=O)(NCc1ccccc1)c1ccc(-c2cnc(C3CC3)o2)cc1	2	0	·	·	-7	26	·	·
N=c1c2c(-c3ccccc3)c(-c3ccccc3)n(Cc3ccco3)c2ncn1CCCO	2	1	-0.96	-4	14	61*	38	59*
O=C(NC(CSC(=O)c1ccccc1)C(=O)O)OCc1ccccc1 (stereo unspecified)	·	·	·	·	-3	·	·	·
COc1cc(C(=O)OCCN2CCCCC2)ccc1O	-1	-5	-1.5	-18	6	9	·	·
COc1ccc(OC)c(NC(=O)c2nc(S(=O)(=O)Cc3ccccc3)ncc2Cl)c1	-11	-11	·	·	38	100*	93*	51*
Cc1ccc(C(=O)c2coc3c2C(=O)C(=O)c2ccccc2-3)cc1	8	6	-0.46	-21	14	-72	·	·
CC(=O)/C=C\c1ccccc1OC(=O)c1cc2ccccc2oc1=O	2	-4	·	·	-3	4	·	·
Cc1ccc(Nc2nc(-c3c(C)nc4ncccn34)cs2)cc1	1	10	-0.28	-17	27	74*	84*	73*
O=C1OC(c2ccccc2)(c2ccc3cc(O)ccc3c2)c2ccccc21 (stereo unspecified)	·	·	·	·	28	·	·	·
O=C(Nc1ccc2c(c1)C(=O)N(c1ccccc1)C2=O)c1cccs1	9	28	0.48	3	-5	50*	11	·
O=C(Nc1ccc(Cl)cn1)c1cccc2ccccc12	1	1	·	·	-3	52*	42*	71*
COc1cc(OC)c2c(-c3cccc(-c4ccc(C(C)=O)cc4)c3)cc(=O)oc2c1	1	13	·	·	21	69*	68*	71*
COc1cc(C#Cc2c(-c3cncn3C)n(C)c3ccc(-c4ccc(OC)nc4)cc23)cc(OC)c1	6	5	·	·	19	69*	36	58*
COc1cccc(CCN2CCC(CNS(=O)(=O)c3cc(-c4cc(C)no4)ccc3OC)CC2)c1	4	0	·	·	4	50*	50*	72*
C[C@@H]1CN([C@@H](C)CO)C(=O)Cc2cc(NC(=O)Nc3ccc(C(F)(F)F)cc3)ccc2O[C@@H]1CN(C)S(=O)(=O)c1ccc(Cl)cc1	13	11	·	·	1	94*	53*	38*
COc1cc(O)cc2cc3c(c(O)c12)C(=O)CC(C)(O)O3 (stereo unspecified)	5	2	-0.054	-18	-3	57*	53*	60*
O=C(CN(Cc1ccc(F)cc1)C(=O)CNS(=O)(=O)c1ccccc1)NCC1CCCO1 (stereo unspecified)	0	6	·	·	2	-3	·	·
COc1cccc(NC(=O)C(=O)N/N=C/c2cc(C)n(-c3ccc(Cl)c(Cl)c3)c2C)c1	3	3	1.1	-7	27	55*	19	·
COc1ccc(/C=N/Nc2ncnc3c2[nH]c2ccccc23)c(OC)c1OC	1	0	1	-11	0	-3	·	·
COc1ccc(NC(=O)c2cc(S(=O)(=O)N3CCc4ccccc43)cn2C)cc1	0	0	·	·	17	29	·	·
CC(=O)c1c(C)nc2ccccc2c1N	1	1	1	-9	-1	1	·	·
Cc1ccc(NC(=O)c2ccccc2NS(=O)(=O)c2ccc(Cl)s2)cc1S(=O)(=O)N1CCOCC1	1	-2	-0.57	1	17	66*	45*	52*
SMILES	CHOP UPR activ	UPR XBP1 act	Dynein transport	MDM2 E3 inh	Beta2AR agonist	Mdm2 MdmX PPI	Mdm2 MdmX conf	FLuc counter
O=C(c1ccc2oc(Cc3ccc(Cl)cc3)nc2c1)N1CCCCC1CCO (stereo unspecified)	0	-2	·	·	-4	32	·	·
COc1ccc(/C=C2\Oc3cc(OCC(=O)N4CCC[C@H]4CO)ccc3C2=O)c(OC)c1	1	0	·	·	-2	16	·	·
O=C(Nc1nc(-c2ccc(-c3ccccc3)cc2)cs1)C1=COCCO1	2	1	-1.1	-4	4	65*	57*	41*
Cc1cccc(S(=O)(=O)c2c(N)n(Cc3ccco3)c3nc4ccccc4nc23)c1	2	-3	-0.46	-80	-15	17	·	·
Cc1ccc2oc3c(SCc4nc5ccccc5[nH]4)nc(C)nc3c2c1	1	4	·	·	0	13	·	·
CC1(C)CC(NC(=O)c2sc3cc(Cl)ccc3c2Cl)CC(C)(C)N1	4	4	0.75	3	6	87*	62*	46*
CC(=O)O[C@H]1[C@H](O)[C@H](Oc2c(O)c(C)c3c4c2[C@@H](C)CC[C@@H]4[C@@H](C)C[C@H]3C=C(C)C)O[C@@H](C)[C@H]1O	1	25	·	·	0	74*	-5	·
Cc1ccc(C)c(N2CCN(CCCNC(=O)CCC(=O)N3CCOc4ccc(Cl)cc43)CC2)c1	6	9	·	·	·	78*	43*	56*
